Key:
blood glucose = assay: Postprandial glycemic response to a standardized liquid test meal; assay type: in vivo, patients with type 1 diabetes; conditions: first 4 h after study drug administration
In short: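 Single-blind crossover in adults with type 1 diabetes. Prandial insulin was withheld >8 h and basal insulin >12 h, and blood glucose was clamped to 100–120 mg/dL with IV glucose or insulin. After a 30-min baseline, staff gave an individually optimized SC abdominal insulin dose with or without hyaluronidase, then a liquid meal.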

[1] = assay type: in vivo, patients with type 1 diabetes; conditions: s.c., arithmetic mean; n = 21 (lispro), n = 16 (RHI); serum insulin RIA
[2] = Safety: adverse events, hypoglycemia; assay type: in vivo, patients with type 1 diabetes; conditions: for patients with hypoglycemia (adverse event): generally mild or occasionally moderate, safety population; for number of subjects administered glucose for the treatment of hypoglycemia: intravenous glucose (20%) at investigator's discretion when blood glucose <60 mg/dL or symptoms

| Substance | total hyperglycemic excursions (area under the curve >140 mg/dL) (blood glucose) | fraction of insulin exposure >2 h after injection [1] [%] | fraction of total insulin exposure within the first hour following injection [1] [%] | patients with hypoglycemia (adverse event) [2] | number of subjects administered glucose for the treatment of hypoglycemia [2] | patients with mild injection-site erythema ([2]; in vivo) |
| --- | --- | --- | --- | --- | --- | --- |
| insulin lispro | 526 min ⋅ mg^−1 ⋅ mL^−1 | 22 | 39 | 13 of 22 | 6 of 21 |  |
| regular human insulin [RHI] | 1,238 min ⋅ mg^−1 ⋅ mL^−1 |  |  | 16 of 21 | 12 of 21 | two |

— publication PMC3041204 (Diabetes Care, 2011)
